Measured values taken from ChEMBL document CHEMBL1781959, “Synthesis and in vitro antitumor activity of substituted quinazoline and quinoxaline derivatives: search for anticancer agent” (Eur J Med Chem, 2011).

System: SF-268
Assay: Anticancer activity against human SF268 cells assessed as cell growth promotion at 10^-5 M after 48 hrs by SRB assay relative to control
Format: functional
Work on `COc1cc(/C=C/c2ccc(NC(=O)c3ccccc3NC(=O)c3ccccc3)cc2)ccc1O` yielded an Activity of 108%.

System: SNB-19
Assay: Anticancer activity against human SNB19 cells assessed as cell growth promotion at 10^-5 M after 48 hrs by SRB assay relative to control
Format: functional
`COc1cc(/C=C/c2ccc(NC(=O)c3ccccc3NC(=O)c3ccccc3)cc2)ccc1O` showed an Activity of 104%.

System: U-251
Assay: Anticancer activity against human U251 cells assessed as cell growth promotion at 10^-5 M after 48 hrs by SRB assay relative to control
Format: functional
With `COc1cc(/C=C/c2ccc(NC(=O)c3ccccc3NC(=O)c3ccccc3)cc2)ccc1O` the Activity was 103%.

System: Malme-3M
Assay: Anticancer activity against human MALME-3M cells assessed as cell growth promotion at 10^-5 M after 48 hrs by SRB assay relative to control
Format: functional
`COc1cc(/C=C/c2ccc(NC(=O)c3ccccc3NC(=O)c3ccccc3)cc2)ccc1O` showed an Activity of 101%.

System: CCRF-CEM
Assay: Anticancer activity against human CCRF-CEM cells assessed as cell growth promotion at 10^-5 M after 48 hrs by SRB assay relative to control
Format: functional
`COc1cc(/C=C/c2ccc(NC(=O)c3ccccc3NC(=O)c3ccccc3)cc2)ccc1O` showed an Activity of 79.93%.

System: M14
Assay: Anticancer activity against human M14 cells assessed as cell growth promotion at 10^-5 M after 48 hrs by SRB assay relative to control
Format: functional
Work on `COc1cc(/C=C/c2ccc(NC(=O)c3ccccc3NC(=O)c3ccccc3)cc2)ccc1O` yielded an Activity of 92.83%.

System: MDA-MB-435
Assay: Anticancer activity against human MDA-MB-435 cells assessed as cell growth promotion at 10^-5 M after 48 hrs by SRB assay relative to control
Format: functional
`COc1cc(/C=C/c2ccc(NC(=O)c3ccccc3NC(=O)c3ccccc3)cc2)ccc1O` showed an Activity of 107%.

System: SK-MEL-5
Assay: Anticancer activity against human SK-MEL-5 cells assessed as cell growth promotion at 10^-5 M after 48 hrs by SRB assay relative to control
Format: functional
With `COc1cc(/C=C/c2ccc(NC(=O)c3ccccc3NC(=O)c3ccccc3)cc2)ccc1O` the Activity was 86.16%.

System: UACC-257
Assay: Anticancer activity against human UACC257 cells assessed as cell growth promotion at 10^-5 M after 48 hrs by SRB assay relative to control
Format: functional
Work on `COc1cc(/C=C/c2ccc(NC(=O)c3ccccc3NC(=O)c3ccccc3)cc2)ccc1O` yielded an Activity of 104%.

System: UACC-62
Assay: Anticancer activity against human UACC62 cells assessed as cell growth promotion at 10^-5 M after 48 hrs by SRB assay relative to control
Format: functional
For `COc1cc(/C=C/c2ccc(NC(=O)c3ccccc3NC(=O)c3ccccc3)cc2)ccc1O`, the Activity was 98.83%.

System: OVCAR-3
Assay: Anticancer activity against human OVCAR3 cells assessed as cell growth promotion at 10^-5 M after 48 hrs by SRB assay relative to control
Format: functional
With `COc1cc(/C=C/c2ccc(NC(=O)c3ccccc3NC(=O)c3ccccc3)cc2)ccc1O` the Activity was 107%.

System: OVCAR-5
Assay: Anticancer activity against human OVCAR5 cells assessed as cell growth promotion at 10^-5 M after 48 hrs by SRB assay relative to control
Format: functional
`COc1cc(/C=C/c2ccc(NC(=O)c3ccccc3NC(=O)c3ccccc3)cc2)ccc1O` gave an Activity of 116%.

System: NCI/ADR-RES
Assay: Anticancer activity against human NCI/ADR-RES cells assessed as cell growth promotion at 10^-5 M after 48 hrs by SRB assay relative to control
Format: functional
`COc1cc(/C=C/c2ccc(NC(=O)c3ccccc3NC(=O)c3ccccc3)cc2)ccc1O` showed an Activity of 117%.

System: SK-OV-3
Assay: Anticancer activity against human SKOV3 cells assessed as cell growth promotion at 10^-5 M after 48 hrs by SRB assay relative to control
Format: functional
Work on `COc1cc(/C=C/c2ccc(NC(=O)c3ccccc3NC(=O)c3ccccc3)cc2)ccc1O` yielded an Activity of 96.53%.

System: 786-0
Assay: Anticancer activity against human 786-0 cells assessed as cell growth promotion at 10^-5 M after 48 hrs by SRB assay relative to control
Format: functional
In the case of `COc1cc(/C=C/c2ccc(NC(=O)c3ccccc3NC(=O)c3ccccc3)cc2)ccc1O`, the Activity is reported as 95.86%.

System: CAKI-1
Assay: Anticancer activity against human Caki1 cells assessed as cell growth promotion at 10^-5 M after 48 hrs by SRB assay relative to control
Format: functional
For `COc1cc(/C=C/c2ccc(NC(=O)c3ccccc3NC(=O)c3ccccc3)cc2)ccc1O`, the Activity was 95.9%.

System: RXF 393
Assay: Anticancer activity against human RXF393 cells assessed as cell growth promotion at 10^-5 M after 48 hrs by SRB assay relative to control
Format: functional
With `COc1cc(/C=C/c2ccc(NC(=O)c3ccccc3NC(=O)c3ccccc3)cc2)ccc1O` the Activity was 95.14%.

System: SN12C
Assay: Anticancer activity against human SN12C cells assessed as cell growth promotion at 10^-5 M after 48 hrs by SRB assay relative to control
Format: functional
Compound `COc1cc(/C=C/c2ccc(NC(=O)c3ccccc3NC(=O)c3ccccc3)cc2)ccc1O` has an Activity of 96.62%.

System: UO-31
Assay: Anticancer activity against human UO31 cells assessed as cell growth promotion at 10^-5 M after 48 hrs by SRB assay relative to control
Format: functional
Work on `COc1cc(/C=C/c2ccc(NC(=O)c3ccccc3NC(=O)c3ccccc3)cc2)ccc1O` yielded an Activity of 68.52%.

System: HL-60(TB)
Assay: Anticancer activity against human HL-60(TB) cells assessed as cell growth promotion at 10^-5 M after 48 hrs by SRB assay relative to control
Format: functional
Procedure, shortened: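 NCI-60 single-dose screen: compound at 10^-5 M, 48 h at 37 °C, 5% CO2; cells grown in RPMI 1640 with 5% FBS and 2 mM L-glutamine, pre-incubated 24 h before dosing. Adherent cells fixed with cold TCA; endpoint is sulforhodamine B protein staining. Percent growth of treated cells is reported relative to untreated control.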
`COc1cc(/C=C/c2ccc(NC(=O)c3ccccc3NC(=O)c3ccccc3)cc2)ccc1O` gave an Activity of 97.49%.

System: K562
Assay: Anticancer activity against human K562 cells assessed as cell growth promotion at 10^-5 M after 48 hrs by SRB assay relative to control
Format: functional
In the case of `COc1cc(/C=C/c2ccc(NC(=O)c3ccccc3NC(=O)c3ccccc3)cc2)ccc1O`, the Activity is reported as 96.88%.

System: MOLT-4
Assay: Anticancer activity against human MOLT4 cells assessed as cell growth promotion at 10^-5 M after 48 hrs by SRB assay relative to control
Format: functional
For `COc1cc(/C=C/c2ccc(NC(=O)c3ccccc3NC(=O)c3ccccc3)cc2)ccc1O`, the Activity was 86.81%.

System: MDA-MB-231
Assay: Anticancer activity against human MDA-MB-231 cells assessed as cell growth promotion at 10^-5 M after 48 hrs by SRB assay relative to control
Format: functional
With `COc1cc(/C=C/c2ccc(NC(=O)c3ccccc3NC(=O)c3ccccc3)cc2)ccc1O` the Activity was 96.74%.

System: not listed separately
Assay: Anticancer activity against human Hs 578T cells assessed as cell growth promotion at 10^-5 M after 48 hrs by SRB assay relative to control
Format: functional
Work on `COc1cc(/C=C/c2ccc(NC(=O)c3ccccc3NC(=O)c3ccccc3)cc2)ccc1O` yielded an Activity of 100%.

System: T47D
Assay: Anticancer activity against human T47D cells assessed as cell growth promotion at 10^-5 M after 48 hrs by SRB assay relative to control
Format: functional
Work on `COc1cc(/C=C/c2ccc(NC(=O)c3ccccc3NC(=O)c3ccccc3)cc2)ccc1O` yielded an Activity of 89.85%.

System: not listed separately
Assay: Anticancer activity against human […] cells assessed as cell growth promotion at 10^-5 M after 48 hrs by SRB assay relative to control
Format: functional
In the case of `COc1cc(/C=C/c2ccc(NC(=O)c3ccccc3NC(=O)c3ccccc3)cc2)ccc1O`, the Activity is reported as 79.36%.

System: SR
Assay: Anticancer activity against human SR cells assessed as cell growth promotion at 10^-5 M after 48 hrs by SRB assay relative to control
Format: functional
Work on `COc1cc(/C=C/c2ccc(NC(=O)c3ccccc3NC(=O)c3ccccc3)cc2)ccc1O` yielded an Activity of 106.41%.

System: EKVX
Assay: Anticancer activity against human EKVX cells assessed as cell growth promotion at 10^-5 M after 48 hrs by SRB assay relative to control
Format: functional
`COc1cc(/C=C/c2ccc(NC(=O)c3ccccc3NC(=O)c3ccccc3)cc2)ccc1O` gave an Activity of 100%.

System: HOP-62
Assay: Anticancer activity against human HOP62 cells assessed as cell growth promotion at 10^-5 M after 48 hrs by SRB assay relative to control
Format: functional
Work on `COc1cc(/C=C/c2ccc(NC(=O)c3ccccc3NC(=O)c3ccccc3)cc2)ccc1O` yielded an Activity of 94.69%.

System: NCI-H23
Assay: Anticancer activity against human NCI-H23 cells assessed as cell growth promotion at 10^-5 M after 48 hrs by SRB assay relative to control
Format: functional
Compound `COc1cc(/C=C/c2ccc(NC(=O)c3ccccc3NC(=O)c3ccccc3)cc2)ccc1O` has an Activity of 105%.

System: NCI-H322M
Assay: Anticancer activity against human NCI-H322M cells assessed as cell growth promotion at 10^-5 M after 48 hrs by SRB assay relative to control
Format: functional
`COc1cc(/C=C/c2ccc(NC(=O)c3ccccc3NC(=O)c3ccccc3)cc2)ccc1O` gave an Activity of 91.92%.

System: NCI-H460
Assay: Anticancer activity against human NCI-H460 cells assessed as cell growth promotion at 10^-5 M after 48 hrs by SRB assay relative to control
Format: functional
`COc1cc(/C=C/c2ccc(NC(=O)c3ccccc3NC(=O)c3ccccc3)cc2)ccc1O` gave an Activity of 107%.

System: HCT-116
Assay: Anticancer activity against human HCT116 cells assessed as cell growth promotion at 10^-5 M after 48 hrs by SRB assay relative to control
Format: functional
With `COc1cc(/C=C/c2ccc(NC(=O)c3ccccc3NC(=O)c3ccccc3)cc2)ccc1O` the Activity was 92.7%.

System: HCT-15
Assay: Anticancer activity against human HCT15 cells assessed as cell growth promotion at 10^-5 M after 48 hrs by SRB assay relative to control
Format: functional
`COc1cc(/C=C/c2ccc(NC(=O)c3ccccc3NC(=O)c3ccccc3)cc2)ccc1O` gave an Activity of 98.82%.

System: HT-29
Assay: Anticancer activity against human HT-29 cells assessed as cell growth promotion at 10^-5 M after 48 hrs by SRB assay relative to control
Format: functional
`COc1cc(/C=C/c2ccc(NC(=O)c3ccccc3NC(=O)c3ccccc3)cc2)ccc1O` gave an Activity of 121%.

System: KM12
Assay: Anticancer activity against human KM12 cells assessed as cell growth promotion at 10^-5 M after 48 hrs by SRB assay relative to control
Format: functional
Compound `COc1cc(/C=C/c2ccc(NC(=O)c3ccccc3NC(=O)c3ccccc3)cc2)ccc1O` has an Activity of 106%.

System: SW-620
Assay: Anticancer activity against human SW620 cells assessed as cell growth promotion at 10^-5 M after 48 hrs by SRB assay relative to control
Format: functional
In the case of `COc1cc(/C=C/c2ccc(NC(=O)c3ccccc3NC(=O)c3ccccc3)cc2)ccc1O`, the Activity is reported as 109%.
